Results on 14 compounds are retold here after ChEMBL document CHEMBL1806425, “Design and synthesis of 4-amino-2-phenylquinazolines as novel topoisomerase I inhibitors with molecular modeling” (Bioorg Med Chem, 2011).

In brackets after ≈: the same amount, converted by molar mass. Activity calls are given as the source filed them. The calls are words filed in the database; no cut-off is given here.

One assay deals with SK-MEL-2. In words: Cytotoxicity against human SK-MEL-2 cells by sulforhodamine B assay. The assay is classed as functional, cell-based.
For another assay, the system named is SK-OV-3. In words: Cytotoxicity against human SKOV3 cells by sulforhodamine B assay. The assay is classed as functional, cell-based.
In a further assay the test system is A549. The experiment in a line: Cytotoxicity against human A549 cells by sulforhodamine B assay. The assay is classed as functional, cell-based.
The species named for assay [1] is Bos taurus. The experiment in a line: Inhibition of calf thymus DNA topoisomerase I assessed as relaxation of supercoiled DNA pBR322 at 100 ug/ml after 30 mins by agarose gel electrophoresis relative to camptothecin. Put shortly: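 Relaxation of 200 ng pBR322 supercoiled plasmid by 2 units calf thymus topo I, incubated with or without compound (20 mM DMSO stocks) for 30 min at 37 °C. Buffer: 35 mM Tris–HCl pH 8.0, 72 mM KCl, 5 mM MgCl2, 5 mM DTT, 2 mM spermidine, 0.01% BSA. The reaction was stopped with SDS/glycerol dye, then run on 1% agarose in TAE at 15 V for 6 h and stained.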

Another assay has as its system HCT-15. The experiment in a line: Cytotoxicity against human HCT15 cells by sulforhodamine B assay. The assay is classed as functional, cell-based.
For assay [2], the species on record is Bos taurus. In words: Inhibition of calf thymus DNA topoisomerase I assessed as relaxation of supercoiled DNA pBR322 at 10 to 100 ug/ml after 30 mins by agarose gel electrophoresis. Put shortly: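 Relaxation of supercoiled pBR322 plasmid DNA (200 ng) by 2 units calf thymus topo I, incubated with or without compound at 37 °C for 30 min. Buffer: 35 mM Tris–HCl pH 8.0, 72 mM KCl, 5 mM MgCl2, 5 mM DTT, 2 mM spermidine, 0.01% BSA. Stopped with SDS/dye/glycerol solution. Run on 1% agarose gel in TAE at 15 V for 6 h, then stained. Compound stocks were 20 mM in DMSO.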

For `CN1CCN(c2nc(-c3ccccc3)nc3ccccc23)CC1`, the concentration for half-maximal inhibition (IC50) with SK-MEL-2 was 37 µg/mL (≈ 122 µM); with SK-OV-3, 26.8 µg/mL (≈ 88.2 µM); in the assay on A549 it was 26.9 µg/mL (≈ 88.3 µM); in the assay with HCT-15 it was 22.4 µg/mL (≈ 73.5 µM). The inhibition result in the assay filed under Bos taurus [1] was “Active”.

`CC(C)Nc1nc(-c2ccccc2)nc2ccccc12`: the half-inhibitory concentration (IC50) was found to be 16.5 µg/mL (≈ 62.5 µM) with SK-MEL-2, 16.9 µg/mL (≈ 64.2 µM) in the assay on SK-OV-3, 7.53 µg/mL (≈ 28.6 µM) with A549 and 4.11 µg/mL (≈ 15.6 µM) in the assay on HCT-15. Besides, the inhibition result in the assay filed under Bos taurus [1] was “Active”.

Turning to `CCOC(=O)CCNc1nc(-c2ccccc2)nc2ccccc12.Cl`, the concentration for half-maximal inhibition (IC50) in the assay on SK-MEL-2, with SK-OV-3, in the assay with A549 and in the assay with HCT-15 was more than 100 µg/mL throughout. For the same compound, the inhibition entry in the assay filed under Bos taurus [1] was “inactive”.

Take `c1ccc(-c2nc(NC3CCCCC3)c3ccccc3n2)cc1`: the 50% inhibitory concentration (IC50) in the assay with SK-MEL-2 was determined as 9.63 µg/mL (≈ 31.7 µM); in the assay with SK-OV-3, 9.82 µg/mL (≈ 32.4 µM); in the assay with A549, 7.23 µg/mL (≈ 23.8 µM); in the assay with HCT-15, 2.76 µg/mL (≈ 9.1 µM). Besides, the inhibition result in the assay listed under Bos taurus [1] is “Active”.

Regarding `CNc1nc(-c2ccccc2)nc2ccccc12`, the IC50 is 24.4 µg/mL (≈ 104 µM) with SK-MEL-2, 33.6 µg/mL (≈ 143 µM) with SK-OV-3, 29.3 µg/mL (≈ 125 µM) in the assay with A549 and 21.2 µg/mL (≈ 90 µM) in the assay on HCT-15. In the assay listed under Bos taurus [1], the inhibition result was “inactive”.

With `c1ccc(-c2nc(N3CCOCC3)c3ccccc3n2)cc1`, the half-inhibitory concentration (IC50) in the assay with SK-MEL-2 is 65.2 µg/mL (≈ 224 µM); in the assay with SK-OV-3, 57 µg/mL (≈ 196 µM); with A549, 52.8 µg/mL (≈ 181 µM); with HCT-15, 51.8 µg/mL (≈ 178 µM). For the same compound, in the assay filed under Bos taurus [1], the inhibition entry is “Active”.

As to `COC(=O)CNc1nc(-c2ccccc2)nc2ccccc12`, the IC50 stood at 37.6 µg/mL (≈ 128 µM) in the assay with SK-MEL-2, 35.5 µg/mL (≈ 121 µM) in the assay on SK-OV-3, 36.3 µg/mL (≈ 124 µM) in the assay on A549 and 37.5 µg/mL (≈ 128 µM) with HCT-15. The inhibition result in the assay filed under Bos taurus [1] is “Active”.

Take `COCCNc1nc(-c2ccccc2)nc2ccccc12`: the half-inhibitory concentration (IC50) amounted to 27.6 µg/mL (≈ 98.9 µM) in the assay with SK-MEL-2, 22.9 µg/mL (≈ 82 µM) in the assay on SK-OV-3, 27.4 µg/mL (≈ 98.3 µM) in the assay with A549 and 26.8 µg/mL (≈ 96.1 µM) in the assay with HCT-15. For the same compound, the inhibition result in the assay listed under Bos taurus [1] was “Active”.

On to `Cl.c1ccc(CNc2nc(-c3ccccc3)nc3ccccc23)cc1`, for which the IC50 turned out to be 15.8 µg/mL with SK-MEL-2, 9.5 µg/mL with SK-OV-3, 9.79 µg/mL in the assay with A549 and 6.13 µg/mL with HCT-15.

`CC[C@@]1(O)C(=O)OCc2c1cc1n(c2=O)Cc2cc3ccccc3nc2-1` [CAMPTOTHECIN]: in the assay filed under Bos taurus [2], the inhibition result is “Active”. In addition, the half-inhibitory concentration (IC50) was found to be 6.88 µg/mL (≈ 19.7 µM) with SK-MEL-2, 1.54 µg/mL (≈ 4.42 µM) in the assay with SK-OV-3, 0.072 µg/mL (≈ 0.207 µM) with A549 and 0.096 µg/mL (≈ 0.276 µM) with HCT-15.

As for `CN(C)CCN(C)c1nc(-c2ccccc2)nc2ccccc12`, the IC50 amounted to 28.9 µg/mL (≈ 94.4 µM) in the assay on SK-MEL-2, 25.5 µg/mL (≈ 83.3 µM) with SK-OV-3, 28.1 µg/mL (≈ 91.8 µM) with A549 and 26.5 µg/mL (≈ 86.4 µM) with HCT-15. In addition, in the assay filed under Bos taurus [1], the inhibition result was “Active”.

With `CN1CCCN(c2nc(-c3ccccc3)nc3ccccc23)CC1`, the IC50 stood at 36.5 µg/mL (≈ 115 µM) in the assay with SK-MEL-2, 26.1 µg/mL (≈ 82 µM) with SK-OV-3, 24.1 µg/mL (≈ 75.7 µM) in the assay on A549 and 20.1 µg/mL (≈ 63.1 µM) with HCT-15. Further, in the assay filed under Bos taurus [1], the inhibition result was “Active”.

As for `c1ccc(CNc2nc(-c3ccccc3)nc3ccccc23)cc1`, the IC50 in the assay on SK-MEL-2 stood at 31.2 µg/mL (≈ 100 µM); in the assay with SK-OV-3, 31.7 µg/mL (≈ 102 µM); in the assay on A549 it was 15.1 µg/mL (≈ 48.6 µM); with HCT-15, 13.9 µg/mL (≈ 44.7 µM).

Regarding `COc1cccc2c1C(=O)c1c(O)c3c(c(O)c1C2=O)C[C@@](O)(C(=O)CO)C[C@@H]3O[C@H]1C[C@H](N)[C@H](O)[C@H](C)O1` [DOXORUBICIN], the IC50 in the assay on SK-MEL-2 was 0.09 µg/mL (≈ 0.166 µM); in the assay with SK-OV-3, 0.08 µg/mL (≈ 0.147 µM); in the assay with HCT-15, 0.05 µg/mL (≈ 0.092 µM).
